Screening results: PubChem BioAssay, several laboratories
Hits are enriched below; roughly 2.5% of the tested compounds scored in any of these assays.
TRPC4 PAM – allosterically enhances the mouse TRPC4 cation channel; Q9QUQ5; HEK293 TRPC4beta/mu-opioid, DAMGO EC20, Fluo-4 Ca2+ flux; active compounds read high; B-score at 10 µM; 310,000 compounds, 0.42% hits; AID 2227;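 active = B-score of calcium response area above 5 SD of library B-scores, with initial fluorescence ratio within 5 SD of library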
TRPC6 inh – inhibitors of mouse TRPC6 channel | Q61143 | HEK293-TRPC6, membrane potential dye, ACh-evoked depolarization; active compounds read low | B-score at 10 µM | 310,000 compounds, 1.1% hits | AID 2553;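 active = B-score under library mean minus 3 SD, initial fluorescence not abnormally high, positive integrated signal ratio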;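 also: B-score derived from integrated fluorescence ratio over the kinetic read; more negative B-score means stronger inhibition of depolarization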
Pemphigus Ab inh – blocks pemphigus antibody binding to human desmoglein-3; P32926; DSG3-coupled beads, scFv-anti-DSG3-GFP binding, flow cytometry; active compounds read low; binding (percent of control), % at 10 µM; 310,000 compounds, 0.48% hits; AID 588358;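 active = binding more than 3 SD below its plate's average and above zero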;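 also: hits lower antibody fragment binding to DSG3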
TRPC6 activator – mouse TRPC6 channel activation. HEK293-TRPC6 membrane potential dye fluorescence; active compounds read high. B-score at 10 µM. 310,000 compounds, 0.13% hits;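 active = B-score of the integrated fluorescence ratio above library mean plus 3 SD, and starting fluorescence ratio within library mean plus 5 SD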;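 also: higher score means more depolarization so channel activation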
TRPC4 act – activators of mouse TRPC4 channel | Q9QUQ5 | HEK293 TRPC4beta/mu-opioid, Fluo4 calcium fluorescence; active compounds read high | B-score at 10 µM | 310,000 compounds, 0.49% hits;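 active = B-score above 5 SD of library B-scores, and initial fluorescence ratio not above library mean plus 5 SD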;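 also: positive B-score marks a calcium rise read as TRPC4 activation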
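Assay system – TRPC4beta and mu-opioid receptor HEK293 stable cells · Measured by – Fluo4 fluorescence, kinetic · Schedule – dye loading 45 min room temperature, 110 s kinetic read · Read-out – B-scored integrated calcium fluorescence ratio · Controls – buffer and maximal DAMGO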
TRPC4 inh – blocks the mouse TRPC4 cation channel; B-score at 10 µM; 300,000 compounds, 0.39% hits; HEK293 TRPC4beta/mu-opioid, DAMGO-evoked Fluo4 calcium flux; active compounds read low; Q9QUQ5;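 active = B-score over 3 SD under the library average, no early fluorescence shift, positive overall ratio signal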
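Assay system: TRPC4beta/mu-opioid receptor HEK293 cell line; compound dosing: single concentration per test compound; detection: Fluo4 Ca2+ flux fluorescence; evaluation: per-well B score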
TRPC4 sel inh 2 – mouse TRPC4 off-target activity of TRPC6 inhibitors, second screen. 920 compounds, 42% hits. HEK293 TRPC4/MOR, membrane potential dye fluorescence; channel activated by saturating DAMGO dose. shares compounds with TRPC6 inh. inhibition, % at 10 µM;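 active = compounds whose fluorescence signal differed from control wells by over 3 SD, either direction, in both duplicate plates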
TRPC4 spec – mouse TRPC4 off-target activity of TRPC6 inhibitors | shares compounds with TRPC6 inh | HEK293 TRPC4/mu-opioid, membrane potential fluorescence | activity change, negative = inhibition, % at 10 µM | 920 compounds, 61% hits;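 active = rise or fall in signal beyond 3 SD of buffer-only wells in both replicate plates, either sign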;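 also: integrated kinetic ratio of fluorescence range over baseline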
HEK293 MPD ctr 2-1 – parental HEK293 nonspecific activity of TRPC6 inhibitors, second screen | AID 2779 | signal change vs control, % at 10 µM | 920 compounds, 31% hits | shares compounds with TRPC6 inh | parental HEK293 membrane potential dye fluorescence; maximal acetylcholine challenge after compound addition;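 active = membrane potential signal moving either way by over 3 SD of the maximum-effect control, in both duplicate plates, meaning non-specific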
HEK293 MPD ctr-1 – checks TRPC6 inhibitor effects in parental HEK293 cells | shares compounds with TRPC6 inh | parental HEK293 membrane potential dye fluorescence | membrane potential signal change, % at 10 µM | 920 compounds, 60% hits | AID 2780;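 active = membrane potential signal shifting up or down by more than 3 SD of buffer-only wells, on both duplicate plates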
HEK293 MPD ctr-2 – parental HEK293 nonspecific activity of TRPC6 modulators | shares compounds with TRPC6 inh | membrane potential dye fluorescence | membrane potential signal change, % at 10 µM | 2,400 compounds, 51% hits | AID 488924;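 active = membrane potential signal moves up or down beyond 5 SD from buffer-only wells, on both duplicate plates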
HEK293 MPD ctr 2-2 – parental HEK293 nonspecific activity of TRPC6 modulators, second screen | inhibition, % at 10 µM | shares compounds with TRPC6 inh | membrane potential dye fluorescence; after compound, maximal acetylcholine stimulation | 2,400 compounds, 14% hits;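 active = membrane potential signal drops by more than 5 SD from the mean control signal, in both duplicate plates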
TRPC4/MOR mod – tests whether TRPC6 modulators also affect mouse TRPC4; HEK293 TRPC4/mu-opioid, membrane potential fluorescence; percent change from control (negative = decrease, positive = increase), % at 10 µM; 2,400 compounds, 69% hits; shares compounds with TRPC6 inh;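 active = membrane potential signal moved up or down beyond 5 SD of buffer control wells, in both duplicate plates, actives on both sides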
TRPC4/MOR inh 2 – second selectivity test of TRPC6 modulators against mouse TRPC4 | 2,400 compounds, 55% hits | HEK293 TRPC4/mu-opioid, membrane potential dye fluorescence; stimulated with maximal-effect DAMGO | shares compounds with TRPC6 inh | inhibition, % at 10 µM;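 active = drop in membrane potential signal beyond 5 SD of the control wells in both duplicate plates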;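 also: TRPC4 counter screen for TRPC6 hits run under conditions tuned for TRPC6 not TRPC4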
TRPC6 inh conf – confirmation of mouse TRPC6 inhibitors | shares compounds with TRPC6 inh | HEK293-TRPC6, membrane potential dye, ACh-evoked depolarization | inhibition, % at 10 µM | 3,300 compounds, 43% hits | AID 488960;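 active = fluorescence ratio falls more than 5 SD below the full-stimulation control mean, in both duplicate runs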;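 also: integrated fluorescence ratio of peak minus minimum over baseline after agonist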
TRPC6 act confirm – mouse TRPC6 activator confirmation | activation, % at 10 µM | 2,800 compounds, 11% hits | HEK293-TRPC6 membrane potential dye fluorescence, FDSS | shares compounds with TRPC6 inh;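 active = ratio signal rise beyond 5 SD above unstimulated control wells' mean, seen in both duplicate runs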
Hits are given with their value; – = inactive; · = no result given; + = active, no number; ! = repeats disagree.

SMILES | TRPC4 PAM | TRPC6 inh | Pemphigus Ab inh | TRPC6 activator | TRPC4 act | TRPC4 inh | HEK293 MPD ctr-2 | HEK293 MPD ctr 2-2 | TRPC4/MOR mod | TRPC4/MOR inh 2 | TRPC6 inh conf | TRPC6 act confirm | others
COC(=O)c1cc(NC(=O)CSc2nnc(N)s2)ccc1Cl | – | -7.1 | – | – | – | – | – | – | – | – | – | –
Cc1cc(=O)oc2c(C)c(OCC(=O)NCCCN3CCCC3=O)ccc12 | – | -5.2 | – | – | – | – | -192% | – | -28% | – | – | –
CCCSc1nc2cc(C)c(C)cc2n1CC(O)CO (configuration not stated) | – | – | – | – | – | – | · | · | · | · | · | ·
Cc1cc(N=Nc2ccccc2)c(NCC(O)C(O)C(O)CO)cc1C (configuration not stated) | – | -8.1 | – | – | – | – | · | · | · | · | 80.2% | – | TRPC4 sel inh 2=32.5%;TRPC4 spec=-29.8%;HEK293 MPD ctr 2-1=–;HEK293 MPD ctr-1=-541.5%
CC(=O)NS(=O)(=O)c1ccc(NC(=S)NC(=O)Cc2ccccc2)cc1 | – | – | – | – | – | – | · | · | · | · | · | ·
Cc1[nH]c2ccccc2c1CN1CCN(c2ccccn2)CC1 | – | – | – | – | – | – | · | · | · | · | · | ·
Nc1ccccc1-n1nc2ccc3ccccc3c2n1 | · | · | – | · | · | · | · | · | · | · | · | ·
Cc1cccc(-n2nnnc2SCC(=O)Nc2ccc(N3CCN(C)CC3)cc2)c1 | – | -5.7 | – | – | – | – | – | – | – | 54% | – | –
Nc1ccc(/C=C/C(=O)c2ccco2)cc1 | – | -8.4 | – | 25 | – | – | 722% | + | 92% | 52% | 80% | 199%
Cc1ccc(Cn2cc(SCC(=O)Nc3nccs3)c3ccccc32)cc1 | – | – | – | – | – | – | · | · | · | · | · | ·
CC(Nc1cc(N2CCNCC2)ccc1[N+](=O)[O-])c1ccccc1 (configuration not stated) | – | -7.1 | – | – | 75 | – | · | · | · | · | – | – | TRPC4 sel inh 2=72%;TRPC4 spec=–;HEK293 MPD ctr 2-1=–;HEK293 MPD ctr-1=-182%
Cc1nnc(Sc2cc(NCCO)c([N+](=O)[O-])c3nonc23)s1 | – | – | – | – | – | – | · | · | · | · | · | ·
Cc1cc(Cl)ccc1OCC(=O)OCC(=O)N1CCC(C(N)=O)CC1 | · | · | – | · | · | · | · | · | · | · | · | ·
Cc1cc(=O)n2nc(N3CCCC(C(=O)N4CCc5ccccc54)C3)sc2n1 (configuration not stated) | – | -8.73 | – | – | – | – | · | · | · | · | – | – | TRPC4 sel inh 2=–;TRPC4 spec=–;HEK293 MPD ctr 2-1=–;HEK293 MPD ctr-1=–
CCOC(=O)c1nnn(-c2nc(N3CCCC3)nc(N3CCCC3)n2)c1-c1ccccc1 | – | – | · | – | – | – | · | · | · | · | · | ·
COc1ccc(-c2cc(C(=O)OCc3ccccn3)c3ccccc3n2)cc1 | – | – | – | – | – | – | · | · | · | · | · | ·
CCn1ccnc1CN1CCC(n2nccc2NC(=O)CCc2ccccc2)CC1 | – | – | – | – | – | – | · | · | · | · | · | ·
COCCCNC(=S)N1CCCN(c2nc3cc(C)ccc3cc2C#N)CC1 | – | -11 | – | – | – | – | · | · | · | · | 85% | · | TRPC4 sel inh 2=–;TRPC4 spec=–;HEK293 MPD ctr 2-1=–;HEK293 MPD ctr-1=–
Nc1[nH]n2c(=O)cc(-c3ccccc3)nc2c1N=Nc1ccccc1 | – | -7.98 | – | – | – | – | · | · | · | · | 77.0% | – | TRPC4 sel inh 2=50.0%;TRPC4 spec=-19.7%;HEK293 MPD ctr 2-1=–;HEK293 MPD ctr-1=-315.5%
COc1cccc2sc3ccc(NCCC4CCCN4C)cc3c(=O)c12 (configuration not stated) | – | -6.8 | – | – | – | – | · | · | · | · | – | · | TRPC4 sel inh 2=65%;TRPC4 spec=21%;HEK293 MPD ctr 2-1=–;HEK293 MPD ctr-1=17%
CC[N+](C)(CC)CCOC(=O)C1c2ccccc2Oc2ccccc21 | · | · | – | · | · | · | · | · | · | · | · | ·
CCN(CC)c1ccc(/C=N/Nc2nc3ccccc3[nH]2)cc1 | – | -7.7 | – | – | – | – | · | · | · | · | – | – | TRPC4 sel inh 2=43%;TRPC4 spec=-18%;HEK293 MPD ctr 2-1=–;HEK293 MPD ctr-1=-235%
CC(C)(C)c1ccc(OC(=O)CN2C(=O)C3C4CCC(C4)C3C2=O)cc1 (configuration not stated) | – | -5.86 | · | – | – | – | – | – | – | – | – | –
Cc1onc(-c2c(F)cccc2Cl)c1C(=O)N(C)C1CCCCC1 | – | – | – | – | – | – | · | · | · | · | · | ·
O=C(c1cccc(F)c1)N1CCN(c2cccc(C(F)(F)F)c2)CC1 | – | -6.05 | · | – | – | – | – | – | 15.5% | – | 77.0% | ·
Cc1ccc(OCC(O)Cn2c(=N)n(Cc3ccccc3)c3ccccc32)cc1 (configuration not stated) | – | -8.1 | – | – | – | – | · | · | · | · | – | – | TRPC4 sel inh 2=40%;TRPC4 spec=11%;HEK293 MPD ctr 2-1=258%;HEK293 MPD ctr-1=8.5%
CC(=O)CSc1nnc(-c2ccc3c(c2)OCO3)o1 | – | – | · | – | – | – | · | · | · | · | · | ·
Cc1c(OC(C)C(=O)N2C[C@H]3C[C@@H](C2)c2cccc(=O)n2C3)ccc2c3c(c(=O)oc12)CCC3 (some centres not stated) | – | -5 | – | – | – | – | 96% | – | 12% | – | – | ·
